The source made the active and inactive calls. No cut-off for these calls is given here.

Tested on in the first data set: not listed separately
In words: Evaluated for the pKa value. In kind it is physicochemical.
Conditions: not given
A digest of the protocol: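 Hydrochloride salt titrated to determine the pKa of the ammonium ion. Values for related analogues were estimated by extrapolating the pKa values of the corresponding dimethyl ethers.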
Turning to `COc1cc2c(cc1OC)NC(N)=NC2`, the pKa was determined as 11.1.

Compound `NC1CCc2c(ccc(O)c2O)C1` (stereo not given) returned a pKa of 9.84.

Regarding `NC1=NCc2cc(O)c(O)cc2N1`, the pKa is 12.

For the compound `NC1CCc2cc(O)c(O)cc2C1` (stereo not given), the pKa was determined as 9.84.

On to `NCCc1ccc(O)c(O)c1` [DOPAMINE], for which the pKa is 9.84.

In the next data set the test system is Canis familiaris. In words: Evaluated for the percentage vasodilation in the renal artery produced by 3000 nmol administered intra-arterially. In kind it is functional, Canis lupus familiaris.
Conditions: not given
A digest of the protocol:
(§1)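 Anesthetized dogs fitted with an electromagnetic flow probe on the renal artery; a bent 25-gauge needle was inserted proximally into the artery for dosing. Phenoxybenzamine, 5 mg/kg ia, was infused first. A dopamine dose-response curve (11.75, 47, 188 nmol/dog) was run, then rising doses of test agent up to 3000 nmol were injected intra-arterially, each in 0.2 mL.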
Turning to `NC1=NCc2cc(O)c(O)cc2N1`, the Vasodilation is 50%.

As to `CNC1=NCc2cc(O)c(O)cc2N1`, the Vasodilation stood at 50%.

`CCCN(CCC)C1=NCc2cc(O)c(O)cc2N1`: the Vasodilation is reported as 50%.

For a further data set, the system named is Canis familiaris. In words: Evaluated for the percentage vasodilation in the renal artery produced by 3000 nmol administered intra-arterially; NA is No Antagonistic activity. To be noted: Canis lupus familiaris. In kind it is functional, organism-based. An outline of the steps:
as §1
Turning to `CNC1=NCc2c(ccc(O)c2O)N1`, the Vasodilation result was “inactive”.

Regarding `CCCN(CCC)C1=NCc2c(ccc(O)c2O)N1`, the Vasodilation result is “inactive”.

In the case of `NC1CCc2c(ccc(O)c2O)C1` (stereo not given), the Vasodilation entry was “inactive”.

As for `NC1=NCc2c(ccc(O)c2O)N1`, the Vasodilation entry is “inactive”.

Take `CN(C)C1=NCc2c(ccc(O)c2O)N1`: the Vasodilation result was “inactive”.

`CN(C)C1=NCc2cc(O)c(O)cc2N1`: the Vasodilation result was “inactive”.

On to `CN(C)C1CCc2c(ccc(O)c2O)C1` (stereo not given), for which the Vasodilation result is “inactive”.

A word on the pKa: it is the negative logarithm of the acid dissociation constant. Read a low pKa as a stronger acid or weaker base.

Values taken from ChEMBL document CHEMBL1122076, “Synthesis of 2-(alkylamino)-5,6- and -6,7-dihydroxy-3,4-dihydroquinazolines and evaluation as potential dopamine agonists” (J Med Chem, 1982).
